# Laboratory results reported in ChEMBL document CHEMBL1125382, “Benzazepinone calcium channel blockers. 2. Structure-activity and drug metabolism studies leading to potent antihypertensive agents. Comparison with benzothiazepinones” (J Med Chem, 1992).
# Legend:
# Oryctolagus cuniculus [1] = organism: Oryctolagus cuniculus; assay: In Vitro evaluation for the vasorelaxant effects in circumferential strips of potassium-depolarized rabbit aorta. (IC50 in rabbit aorta strips contracted with KCl; assay type: functional
# Outline: (§1)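 Circumferential strips of rabbit thoracic aorta, contracted by depolarization with 100 mM KCl, then exposed to various concentrations of compound.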
# Rattus norvegicus [2] = assay: In vivo evaluation for the percentage decrease in blood pressure at 135 umol/kg administered through oral route in spontaneously hypertensive rats and observed for 0-6 h.; assay type: functional
# Outline: (§2)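 Male spontaneously hypertensive rats, 15 weeks old, dosed by oral gavage at 135 μmol/kg. Blood pressure recorded directly via an indwelling abdominal aortic catheter exteriorized in the intrascapular region. Sampled over 20-s intervals every 5 min for 24 h. Value is the maximum percent fall in systolic pressure from predrug control within the stated period, mean of five rats.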
# Rattus norvegicus [3] = assay: In vivo evaluation for the percentage decrease in blood pressure at 135 umol/kg administered through oral route in spontaneously hypertensive rats and observed for 12-18 h.; assay type: functional; outline: as §2
# Rattus norvegicus [4] = assay: In vivo evaluation for the percentage decrease in blood pressure at 135 umol/kg administered through oral route in spontaneously hypertensive rats and observed for 6-12 h.; assay type: functional; outline: as §2
# Oryctolagus cuniculus [5] = organism: Oryctolagus cuniculus; assay: In vitro evaluation for the vasorelaxant effects in circumferential strips of potassium-depolarized rabbit aorta. (IC50 in rabbit aorta strips contracted with KCl; assay type: functional; outline: as §1
# Oryctolagus cuniculus [6] = organism: Oryctolagus cuniculus; assay: Vasorelaxant effects in circumferential strips of potassium-depolarized rabbit aorta. (IC50 in rabbit aorta strips contracted with KCl(95% confidence interval)); assay type: functional, organism-based; outline: as §1
# [7] = In Vitro evaluation for the affinity for the diltiazem receptor in isolated guinea pig skeletal muscle microsomal preparations by inhibiting [3H]diltiazem binding; assay type: microsomes, Cavia porcellus, Muscle tissue
# Outline: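 Membranes from male guinea pig (350–450 g) hind-limb muscle, mainly quadriceps and gastrocnemius, in 50 mM Tris-HCl. 125–250 μg protein incubated with [3H]-d-cis-diltiazem and competing drug, 250 μL final, 30 °C for 1 h. Rapid GF/B filtration and scintillation counting. Nonspecific binding defined with 100 μM unlabeled diltiazem. Kd calculated from concentration–response curves for inhibition of specific binding; ±SEM.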
# Rattus norvegicus [8] = assay: In vivo evaluation for the percentage decrease in blood pressure at 270 umol/kg administered through oral route in spontaneously hypertensive rats and observed for 12-18 h; assay type: functional
IC50 (Oryctolagus cuniculus [1]) [nM],"IC50 (Oryctolagus cuniculus [5]; Oryctolagus cuniculus, Aorta) [nM]","IC50 (Oryctolagus cuniculus [6]; Oryctolagus cuniculus, Aorta) [nM]",IC50 (Oryctolagus cuniculus [6]) [nM],IC50 (Oryctolagus cuniculus [5]) [nM],SMILES,Decrease (Rattus norvegicus [2]) [%],Decrease (Rattus norvegicus [3]) [%],Decrease (Rattus norvegicus [4]) [%],Kd [7] [nM],Decrease (Rattus norvegicus [8]) [%]
95,,,,,COc1ccc([C@@H]2Cc3c(cccc3C(F)(F)F)N(C[C@@H]3CCCN3)C(=O)[C@@H]2O)cc1,30,27,26,,
,240,,,,COc1ccc([C@@H]2Cc3c(cccc3C(F)(F)F)N(CCN(C)C)C(=O)[C@@H]2OC(C)=O)cc1.Cl,24,24,26,,
,,,,,COc1ccc([C@@H]2Cc3c(cccc3C(F)(F)F)N(CCO)C(=O)[C@@H]2OC(C)=O)cc1,1,4,3,,
,1900,,,,CNCCN1C(=O)[C@H](O)[C@H](c2ccc(OC)cc2)Cc2cc(C(F)(F)F)ccc21,14,14,15,,
,,1600,,,COc1ccc([C@@H]2Cc3c(Cl)cccc3N(CCN(C)C)C(=O)[C@@H]2OC(C)=O)cc1,9,11,8,,
,,,,,COc1ccc([C@@H]2Sc3cc(Cl)ccc3N(CCN(C)C)C(=O)[C@@H]2OC(C)=O)cc1 (relative stereo) [CLENTIAZEM],41,24,26,95,
,,,,,COc1ccc([C@@H]2Cc3cc(OC)ccc3N(CCN(C)C)C(=O)[C@@H]2OC(C)=O)cc1.Cl,15,10,8,,
> 3000,,,,,COc1ccc([C@@H]2Cc3c(cccc3C(F)(F)F)N(CC=O)C(=O)[C@@H]2OC(C)=O)cc1,,,,,
,,300,,,COc1ccc([C@@H]2Cc3c(cccc3C(F)(F)F)N(CCN(C)C)C(=O)[C@@H]2O)cc1,21,28,26,,
,,> 10000,,,COc1ccc([C@H]2Cc3cc(C(F)(F)F)ccc3N(CCN(C)C)C(=O)[C@H]2OC(C)=O)cc1.Cl (stereo in doubt),7,7,8,6300,
,690,,,,CNCCN1C(=O)[C@H](O)[C@H](c2ccc(OC)cc2)Cc2c1cccc2C(F)(F)F,16,22,20,,
,,210,,,COc1ccc([C@@H]2Sc3ccccc3N(CCN(C)C)C(=O)[C@@H]2OC(C)=O)cc1 (relative stereo) [DILTIAZEM],23,17,12,200,
,,1100,,,COc1ccc([C@@H]2Cc3c(cccc3C(F)(F)F)N(C[C@H]3CCCN3C)C(=O)[C@@H]2OC(C)=O)cc1,20,18,21,,
,,1500,,,COc1ccc([C@@H]2Cc3cc(Cl)ccc3N(CCN(C)C)C(=O)[C@@H]2OC(C)=O)cc1,13,,14,,18
,,4900,,,COc1ccc([C@H]2Cc3c(cccc3C(F)(F)F)N(CCN(C)C)C(=O)[C@H]2OC(C)=O)cc1.Cl (stereo in doubt; 4n),9,9,9,2000,
,,180,,,CNCCN1C(=O)[C@H](OC(C)=O)[C@H](c2ccc(OC)cc2)Cc2c1cccc2C(F)(F)F,32,32,34,,
,,,,,COc1ccc([C@H]2Cc3cc(Cl)ccc3N(CCN(C)C)C(=O)[C@@H]2OC(C)=O)cc1,12,12,12,690,
1800,,,,,COc1ccc([C@@H]2Sc3ccccc3N(CCN(C)C)C(=O)[C@@H]2OC(C)=O)cc1 [DILTIAZEM],,,,,

IC50 (Oryctolagus cuniculus [1]) [nM],"IC50 (Oryctolagus cuniculus [5]; Oryctolagus cuniculus, Aorta) [nM]","IC50 (Oryctolagus cuniculus [6]; Oryctolagus cuniculus, Aorta) [nM]",IC50 (Oryctolagus cuniculus [6]) [nM],IC50 (Oryctolagus cuniculus [5]) [nM],SMILES,Decrease (Rattus norvegicus [2]) [%],Decrease (Rattus norvegicus [3]) [%],Decrease (Rattus norvegicus [4]) [%],Kd [7] [nM],Decrease (Rattus norvegicus [8]) [%]
,,4700,,,COc1ccc([C@@H]2Cc3ccccc3N(CCN(C)C)C(=O)[C@@H]2OC(C)=O)cc1.Cl,8,,8,5100,13
,,,,,COc1ccc([C@H]2Cc3cc(Cl)ccc3N(CCN(C)C)C(=O)[C@H]2OC(C)=O)cc1 (relative stereo),1,9,4,8200,
,,630,,,COc1ccc([C@@H]2Cc3c(cccc3C(F)(F)F)N(C[C@H]3CCCN3)C(=O)[C@@H]2OC(C)=O)cc1,21,26,22,,
,,890,,,COc1ccc([C@@H]2Cc3c(cccc3C(F)(F)F)N(C[C@H]3CCCN3)C(=O)[C@@H]2O)cc1,17,18,18,,
,,,,,COc1ccc([C@@H]2Cc3cc(C(F)(F)F)ccc3N(CCN(C)C)C(=O)[C@@H]2OC(C)=O)cc1.Cl,,18,19,,
,880,,,,CNCCN1C(=O)[C@H](OC(C)=O)[C@H](c2ccc(OC)cc2)Cc2cc(C(F)(F)F)ccc21,28,31,29,,
,,1600,,,COc1ccc([C@@H]2Cc3cc(C(F)(F)F)ccc3N(CCN(C)C)C(=O)[C@@H]2OC(C)=O)cc1.Cl (stereo in doubt),19,19,22,180,
,,,,,COc1ccc([C@@H]2Cc3c(cccc3C(F)(F)F)N(C[C@@H]3CCCN3)C(=O)[C@@H]2OC(C)=O)cc1,45,38,39,,
,> 10000,,,,COc1ccc([C@H]2Cc3c(cccc3C(F)(F)F)N(CCN(C)C)C(=O)[C@@H]2OC(C)=O)cc1.Cl (relative stereo),5,11,9,3800,
,,,3900,,COc1ccc([C@H]2Cc3c(cccc3C(F)(F)F)N(CCN(C)C)C(=O)[C@H]2OC(C)=O)cc1.Cl (stereo in doubt; 4p),,7,8,1200,
,,,,,COc1ccc([C@@H]2Cc3cc(C(F)(F)F)ccc3N(CCN(C)C)C(=O)[C@@H]2O)cc1.Cl,8,14,9,,
,,2400,,,COc1ccc([C@@H]2Cc3c(OC)cccc3N(CCN(C)C)C(=O)[C@@H]2OC(C)=O)cc1.Cl,0,1,0,,
,,150,,,COc1ccc([C@@H]2Cc3c(cccc3C(F)(F)F)N(CCN(C)C)C(=O)[C@@H]2OC(C)=O)cc1.Cl (stereo in doubt),31,30,27,120,
,120,,,,COc1ccc(C2Sc3cc(OC)ccc3N(CCN(C)C)C(=O)C2OC(C)=O)cc1 (stereo not given),,,,42,
,520,,,,COc1ccc([C@@H]2Cc3c(cccc3C(F)(F)F)N(C[C@@H]3CCCN3C)C(=O)[C@@H]2OC(C)=O)cc1,30,29,29,,
,7700,,,,COc1ccc([C@@H]2Cc3ccc(Cl)cc3N(CCN(C)C)C(=O)[C@@H]2OC(C)=O)cc1,7,4,2,,
,> 3000,,,,COc1ccc([C@@H]2Cc3c(cccc3C(F)(F)F)N(CC(=O)O)C(=O)[C@@H]2OC(C)=O)cc1,6,4,3,,
,,,,240,COc1ccc([C@@H]2Sc3cc(Cl)ccc3N(CCN(C)C)C(=O)[C@@H]2OC(C)=O)cc1 [CLENTIAZEM],,,,81,
